Data as given in ChEMBL document CHEMBL3044819, “Structure-activity relationship in the interaction of substituted perinaphthenones with Mycosphaerella fijiensis” (J Agric Food Chem, 2009).
Active and inactive are the calls of the source. The calls are words filed in the database; no cut-off is given here.

What follows are molecules tested on Pseudocercospora fijiensis (assay: Antifungal activity against Pseudocercospora fijiensis assessed as inhibition of mycelial growth under 12 hr photoperiod measured after 8 days).
Assay type: functional, organism-based
How it was run: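 Microtiter well assay; inoculum adjusted to 2 × 10⁵ mycelial fragments/mL. Plates kept in an incubation chamber 1 m from white fluorescent tubes on a 12 h photoperiod. Mycelial growth was measured after 8 days, which is the logarithmic growth phase. IC₅₀ values were calculated from growth inhibition, with statistical analysis per Lazzaro et al. Benomyl and propiconazole were tested as reference fungicides.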

Compound	growth inhibition (GI)
COc1ccc2cccc3c2c1C=C([N+](=O)[O-])C3=O	Active
O=C1C(Cl)=Cc2cccc3cccc1c23	Active
O=C1C=Cc2ccc(O)c3cccc1c23	inactive
O=C1C([N+](=O)[O-])=Cc2cccc3cccc1c23	Active
COc1ccc2cccc3c2c1C=CC3=O	inactive
O=C1C=Cc2cccc3cccc1c23	Active
O=C1C(O)=Cc2cccc3cccc1c23	inactive
O=C1C=Cc2c(O)ccc3cccc1c23	inactive
COc1ccc2c3c(cccc13)C(=O)C=C2	inactive
COC1=Cc2cccc3cccc(c23)C1=O	inactive
O=C1C(Br)=Cc2cccc3cccc1c23	Active
O=C1C=C(O)c2cccc3cccc1c23	inactive
COC1=CC(=O)c2cccc3cccc1c23	inactive
